Data set [1] has as its system Mus musculus. Briefly: Neurotoxicity in Swiss Webster mouse assessed as induction of motor impairment at 5 mg/kg administered via oral gavage measured after 10 to 60 mins by rotarod method. The data set is classed as toxicity, organism-based. The note with it: in vivo. In outline: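 Female Swiss Webster mice were given diazepam 5 mg/kg by oral gavage as the positive control. Rotarod performance was tested 10, 30 and 60 min after dosing.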
(In general: Falling from the rotarod earlier than controls is read as motor impairment.)

The nature of data set [2]: Terminal elimination half-life in Wistar rat plasma at 10 mg/kg, ip administered as single dose by HPLC-MS/MS analysis. The data set is classed as ADME, organism-based. The note with it: read-out: beta t1/2 (converted). In outline: (§1)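 Male Wistar rats (250–350 g) received a single i.p. dose of 10 mg/kg as a 5 mg/ml suspension in 85% water, 14% propylene glycol and 1% Tween 80. Three rats per time point were sacrificed at 5, 20, 60, 180 and 720 min for plasma and brain. Samples were cleaned up by solid-phase extraction and quantified by HPLC-MS/MS.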

Data set [3] is described as follows: Metabolic stability in mouse liver microsomes assessed as parent compound remaining at 10 uM after 60 mins by LC-MS analysis. It counts as ADME, microsome. Conditions: read-out: Stability; call rule not given here. In outline: (§2)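 The 60 min samples of the microsomal incubation (10 μM compound, human or mouse liver microsomes at 0.5 mg/mL, NADPH regenerating system, 37 °C) were analysed by LC-MS. Detection used SIM mode with dual ESI/APCI ionization, calibrated to the retention times and masses of the parent and its O-demethylated metabolites. Peak intensities were measured.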

The next data set concerns HepG2. The experiment in a line: Cytotoxicity against human HepG2 cells assessed as reduction in cell viability up to 400 uM after 48 hrs by CellTiter-Glo assay. The data set is classed as cell-based. The note with it: hepg2, 48 h. In outline:
(§3)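 HEK293T and HepG2 cells grown in high-glucose DMEM with non-essential amino acids, 10 mM HEPES, penicillin/streptomycin and 10% heat-inactivated FBS. Cells were harvested with trypsin and plated; compound was pin-transferred 3 h later. Incubation was 48 h, then CellTiter-Glo luminescence was read. Controls were DMSO (negative) and a cytotoxic aminoketone (positive). Quadruplicates, three independent runs, normalized to controls, nonlinear regression.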

Data set [4] is described as follows: Tmax in Wistar rat plasma at 10 mg/kg, ip administered as single dose by HPLC-MS/MS analysis. It counts as ADME, organism-based. In outline: as §1
Data set [5] can be described thus: AUC (0 to 12 hrs) in Wistar rat plasma at 10 mg/kg, ip administered as single dose by HPLC-MS/MS analysis. The data set is classed as ADME, organism-based. More on the design: time < 12 hr, dose 10 mg/kg, route intraperitoneal.
The nature of data set [6]: Cmax in Wistar rat plasma at 10 mg/kg, ip administered as single dose measured at 5 to 720 mins post dose by HPLC-MS/MS analysis. The data set is classed as ADME, organism-based. More on the design: dose 10 mg/kg, route intraperitoneal. The essentials: (§4)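 Male Wistar rats (250-350 g) given a single 10 mg/kg i.p. dose of a 5 mg/ml suspension in 85% distilled water, 14% propylene glycol, 1% Tween 80. Three rats per time point (5, 20, 60, 180, 720 min). Blood and brain were collected after sacrifice. Drug was recovered by solid phase extraction and quantified by HPLC-MS/MS.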

The subject of a further data set is HEK-293T. The experiment in a line: Cytotoxicity against HEK293T cells assessed as reduction in cell viability up to 400 uM after 48 hrs by CellTiter-Glo assay. It counts as cell-based. The note with it: human. The essentials: as §3
The nature of data set [7]: Drug metabolism in mouse liver microsomes assessed as CYP450 mediated-O-demethylated 7-hydroxy-2-(6-hydroxypyridin-3-yl)-2H-pyrazolo[4,3-c]quinolin-3(5H)-one metabolite formation after 60 mins by LC-MS analysis. It counts as ADME. The note with it: 1 h. In outline: (§5)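 The 60-min samples from the human or mouse liver microsome incubations (10 µM compound, 0.5 mg/mL protein, NADPH regenerating system, 37 °C, pH 7.4) were run on LC-MS in SIM mode with dual ESI/APCI ionization. The method was calibrated to each component's retention time and mass, and the peak intensities of the parent and O-demethylated metabolites were measured.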

Data set [8] is described as follows: Drug metabolism in mouse liver microsomes assessed as CYP450 mediated-O-demethylated 2-(6-hydroxy-3-pyridyl)-7-(trideuteriomethoxy)-5H-pyrazolo[4,3-c]quinolin-3-one metabolite formation after 60 mins by LC-MS analysis. The note with it: 1 h. It counts as ADME. The essentials: as §5
Data set [9] in a line: Terminal elimination half-life in Wistar rat brain at 10 mg/kg, ip administered as single dose by HPLC-MS/MS analysis. It counts as ADME, organism-based. Conditions: read-out: beta t1/2 (converted). The essentials:
as §1

The next data set has as its system Brain. Briefly: AUC (0 to 12 hrs) in Wistar rat brain at 10 mg/kg, ip administered as single dose by HPLC-MS/MS analysis. It counts as ADME, organism-based. On the set-up: dose 10 mg/kg, time < 12 hr, route intraperitoneal. The note with it: in vivo.
A short description of data set [10]: Metabolic stability in human liver microsomes assessed as parent compound remaining at 10 uM after 60 mins by LC-MS analysis. It counts as ADME, microsome. The note with it: read-out: Stability. The essentials: as §2
(In general: Liver microsomes are a subcellular fraction often used to study metabolism.)

A short description of data set [11]: Tmax in Wistar rat brain at 10 mg/kg, ip administered as single dose by HPLC-MS/MS analysis. It counts as ADME, organism-based. In outline:
as §1

For data set [12], the target named is Voltage-gated inwardly rectifying potassium channel KCNH2 (Homo sapiens, UniProt Q12809). The experiment in a line: Displacement of [3H]-dofetilide from human ERG expressed in HEK cell membranes at >10 uM after 60 to 90 mins by scintillation counting. On the technique in general: In a radioligand displacement assay an active substance lowers the binding of a labelled ligand.
Sequence of Voltage-gated inwardly rectifying potassium channel KCNH2 (Q12809 whole entry): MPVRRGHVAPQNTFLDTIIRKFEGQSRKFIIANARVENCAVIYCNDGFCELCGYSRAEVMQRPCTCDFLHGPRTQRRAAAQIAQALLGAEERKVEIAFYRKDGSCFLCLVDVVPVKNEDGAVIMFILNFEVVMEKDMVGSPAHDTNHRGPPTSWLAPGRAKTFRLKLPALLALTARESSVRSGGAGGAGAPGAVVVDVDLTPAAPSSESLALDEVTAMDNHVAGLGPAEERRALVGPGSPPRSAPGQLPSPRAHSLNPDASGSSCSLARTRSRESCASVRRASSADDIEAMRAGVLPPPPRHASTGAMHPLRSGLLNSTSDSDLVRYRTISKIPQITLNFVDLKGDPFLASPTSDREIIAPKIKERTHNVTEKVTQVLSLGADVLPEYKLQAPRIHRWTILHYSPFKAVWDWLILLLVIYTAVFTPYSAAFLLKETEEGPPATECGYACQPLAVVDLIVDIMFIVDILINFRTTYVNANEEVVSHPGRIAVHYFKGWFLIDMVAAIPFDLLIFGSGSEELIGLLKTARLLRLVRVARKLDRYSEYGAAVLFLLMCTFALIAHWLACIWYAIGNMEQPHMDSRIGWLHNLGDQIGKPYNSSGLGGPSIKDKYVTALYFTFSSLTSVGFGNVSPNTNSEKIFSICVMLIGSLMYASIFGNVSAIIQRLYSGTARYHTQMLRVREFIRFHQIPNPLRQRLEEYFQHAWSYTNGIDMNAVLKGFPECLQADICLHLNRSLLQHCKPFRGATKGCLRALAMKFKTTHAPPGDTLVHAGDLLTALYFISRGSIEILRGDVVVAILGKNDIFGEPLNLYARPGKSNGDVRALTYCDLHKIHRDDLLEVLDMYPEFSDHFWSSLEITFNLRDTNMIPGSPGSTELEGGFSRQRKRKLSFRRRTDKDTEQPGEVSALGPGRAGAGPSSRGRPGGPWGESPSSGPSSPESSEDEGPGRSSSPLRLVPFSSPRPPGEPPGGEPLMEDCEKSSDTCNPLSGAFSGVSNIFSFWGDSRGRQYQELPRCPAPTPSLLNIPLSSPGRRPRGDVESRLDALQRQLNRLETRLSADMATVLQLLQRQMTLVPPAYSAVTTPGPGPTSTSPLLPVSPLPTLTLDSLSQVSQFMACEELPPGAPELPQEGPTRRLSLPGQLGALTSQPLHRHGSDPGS

The nature of data set [13]: Drug metabolism in human liver microsomes assessed as CYP450 mediated-O-demethylated 7-hydroxy-2-(6-methoxypyridin-3-yl)-2H-pyrazolo[4,3-c]quinolin-3(5H)-one metabolite formation after 60 mins by LC-MS analysis. The data set is classed as ADME. Conditions: 1 h. The essentials: as §5
The nature of data set [14]: Drug metabolism in human liver microsomes assessed as CYP450 mediated-O-demethylated 7-hydroxy-2-(6-hydroxypyridin-3-yl)-2H-pyrazolo[4,3-c]quinolin-3(5H)-one metabolite formation after 60 mins by LC-MS analysis. It counts as ADME. The note with it: 1 h. The essentials:
as §5

Data set [15] can be described thus: Cmax in Wistar rat brain at 10 mg/kg, ip administered as single dose measured at 5 to 720 mins post dose by HPLC-MS/MS analysis. It counts as ADME, organism-based. More on the design: dose 10 mg/kg, route intraperitoneal. In outline: as §4
In data set [16] the test system is Mus musculus. The experiment in a line: Neurotoxicity in Swiss Webster mouse assessed as induction of motor impairment at 40 mg/kg administered via oral gavage measured after 10 to 60 mins by rotarod method. It counts as toxicity, organism-based. Conditions: in vivo. The essentials: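 Female mice were given a single oral gavage dose of 40 mg/kg, either in 50% PBS/40% propylene glycol/10% DMSO or, for poorly soluble compounds, in 2% polyethylene glycol plus 2.5% hydroxymethyl cellulose. Rotarod performance was tested 10, 30 and 60 min after dosing, with diazepam 5 mg/kg as positive control.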

The nature of data set [17]: Drug metabolism in human liver microsomes assessed as CYP450 mediated-O-demethylated 2-(6-hydroxy-3-pyridyl)-7-(trideuteriomethoxy)-5H-pyrazolo[4,3-c]quinolin-3-one metabolite formation after 60 mins by LC-MS analysis. The note with it: 1 h. It counts as ADME. The essentials:
as §5

A short description of data set [18]: Drug metabolism in mouse liver microsomes assessed as CYP450 mediated-O-demethylated 7-hydroxy-2-(6-methoxypyridin-3-yl)-2H-pyrazolo[4,3-c]quinolin-3(5H)-one metabolite formation after 60 mins by LC-MS analysis. It counts as ADME. Conditions: 1 h. In outline: as §5
A short description of data set [19]: Drug metabolism in mouse liver microsomes assessed as CYP450 mediated-O-demethylated 8-chloro-2-(3-hydroxyphenyl)-2H-pyrazolo[4,3-c]quinolin-3(5H)-one metabolite formation after 60 mins by LC-MS analysis. The data set is classed as ADME. The note with it: 1 h. The essentials: as §5
Data set [20] can be described thus: Drug metabolism in human liver microsomes assessed as CYP450 mediated-O-demethylated 8-chloro-2-(3-hydroxyphenyl)-2H-pyrazolo[4,3-c]quinolin-3(5H)-one metabolite formation after 60 mins by LC-MS analysis. The data set is classed as ADME. The note with it: 1 h. The essentials: as §5
Another data set concerns Liver. The experiment in a line: Half life in mouse liver microsomes at 10 uM by LC-MS/MS analysis. The data set is classed as ADME, microsome. The essentials:
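Compound at 10 μM final was preincubated 5 min at 37 °C with NADPH regenerating system in phosphate buffer, pH 7.4. Human or mouse liver microsomes (0.5 mg/mL protein) were added to start the reaction. Samples were taken at 0 (no microsomes) and 10–60 min and measured by LC-MS/MS against an internal standard. Half-life = 0.693/k, with k the slope of ln peak-area ratio versus time. Three experiments, each in duplicate.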

Three molecules from ChEMBL document CHEMBL4033790, “Design and Synthesis of Novel Deuterated Ligands Functionally Selective for the γ-Aminobutyric Acid Type A Receptor (GABAAR) α6 Subtype with Improved Metabolic Stability and Enhanced Bioavailability” (J Med Chem, 2018) can be followed below.

As to `CN1C(=O)CN=C(c2ccccc2)c2cc(Cl)ccc21` [DIAZEPAM], the Activity entry in the data set on Mus musculus [1] is “Toxic”.

The Tmax is the time at which the peak concentration occurs. Usually AUC(0-t) stands for exposure summed from dosing to a finite time, without extrapolation to infinity. The term Cmax denotes the maximum level reached in the sampled fluid or tissue. For the molecule `[2H]C([2H])([2H])Oc1ccc2c3nn(-c4ccc(OC)nc4)c(=O)c-3c[nH]c2c1`, the half-life in [2] was 18 h; in data set [9], 9.07 h. The remaining at 1 h, 10 µM in data set [3] is 91.4%; in data set [10], 92.3%. For the same molecule, the Activity result with HepG2, with HEK-293T and in the data set on Mus musculus [16] was “Non-Toxic” throughout. For the same molecule, the Tmax in data set [4] was found to be 1 h; in data set [11] it was 1.67 h. Besides, the exposure AUC(0-t) at 12 h in [5] is 6020 ng·h/mL. For the same molecule, the Cmax in data set [6] was 1250 ng/mL; in [15], 215 ng/g. The Drug metabolism result in data set [7], in data set [8], in [13], in [14], in data set [17] and in data set [18] was “Metabolite_Detected” throughout. This molecule yielded an AUC with Brain of 1502.14 ng·h/g. Also, in data set [12], the “inhibition (INH)” value is “Not Active”.

As to `[2H]C([2H])([2H])Oc1cccc(-n2nc3c4cc(Cl)ccc4[nH]cc-3c2=O)c1`, the Drug metabolism entry in data set [19] and in data set [20] was “Metabolite_Detected” throughout. The results for the remaining at 1 h, 10 µM in data set [3] and in [10] were 76.6% and 93%, respectively. For the same molecule, the Activity entry with HepG2, with HEK-293T and with Mus musculus [16] was “Non-Toxic” in each case. This molecule also yielded a t1/2 in the data set with Liver of 2.8 h. Moreover, in data set [12], the “inhibition (INH)” value is on record as “Not Active”.
